From ChEMBL document CHEMBL5321206, “New amidine-benzenesulfonamides as iNOS inhibitors for the therapy of the triple negative breast cancer” (Eur J Med Chem, 2023)
Calls of active or inactive are those of the source. The rule behind the calls is not given here.

Assays:
[1] = target: T1, Nitric oxide synthase 3 (Bos taurus) (UniProt P29473); assay: Inhibition of full length N-terminal his-tagged bovine eNOS (2 to 1205 residues) expressed in Escherichia coli at 10 uM preincubated for 15 mins followed by NADPH addition and measured after 30 mins by HPLC analysis relative to control; conditions: time 45.0 min
T1 sequence (whole entry): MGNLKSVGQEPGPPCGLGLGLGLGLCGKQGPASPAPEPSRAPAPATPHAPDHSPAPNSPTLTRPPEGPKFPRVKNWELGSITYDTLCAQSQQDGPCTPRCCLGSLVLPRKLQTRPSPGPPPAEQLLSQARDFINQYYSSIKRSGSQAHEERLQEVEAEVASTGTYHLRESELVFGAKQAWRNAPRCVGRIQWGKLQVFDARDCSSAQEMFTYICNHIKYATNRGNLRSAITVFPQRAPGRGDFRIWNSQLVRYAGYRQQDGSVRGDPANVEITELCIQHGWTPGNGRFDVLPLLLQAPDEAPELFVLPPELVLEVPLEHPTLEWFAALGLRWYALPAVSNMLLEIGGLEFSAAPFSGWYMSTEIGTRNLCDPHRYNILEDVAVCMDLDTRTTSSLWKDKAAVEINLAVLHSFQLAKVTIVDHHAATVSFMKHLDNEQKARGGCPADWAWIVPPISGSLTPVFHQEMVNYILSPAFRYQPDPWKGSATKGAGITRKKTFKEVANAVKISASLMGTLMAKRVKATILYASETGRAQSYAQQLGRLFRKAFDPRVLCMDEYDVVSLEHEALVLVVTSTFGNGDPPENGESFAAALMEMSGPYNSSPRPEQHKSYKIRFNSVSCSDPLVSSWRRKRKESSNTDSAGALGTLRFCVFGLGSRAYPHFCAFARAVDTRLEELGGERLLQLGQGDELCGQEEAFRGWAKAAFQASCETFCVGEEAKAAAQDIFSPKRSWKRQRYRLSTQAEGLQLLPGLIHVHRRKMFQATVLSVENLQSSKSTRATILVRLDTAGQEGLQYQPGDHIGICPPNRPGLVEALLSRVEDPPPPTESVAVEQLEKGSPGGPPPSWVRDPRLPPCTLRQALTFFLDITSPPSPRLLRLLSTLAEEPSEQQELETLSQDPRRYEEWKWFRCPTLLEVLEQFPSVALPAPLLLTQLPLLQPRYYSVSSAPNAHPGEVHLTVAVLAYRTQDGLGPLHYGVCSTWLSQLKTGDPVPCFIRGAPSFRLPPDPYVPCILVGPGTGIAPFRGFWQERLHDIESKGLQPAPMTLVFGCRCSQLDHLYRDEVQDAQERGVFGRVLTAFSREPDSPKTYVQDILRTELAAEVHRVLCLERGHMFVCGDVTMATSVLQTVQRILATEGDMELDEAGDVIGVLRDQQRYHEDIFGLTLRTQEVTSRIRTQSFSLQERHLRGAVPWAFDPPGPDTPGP
How it was run: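 Recombinant bovine eNOS in HEPES buffer with 2 mM CaCl2 plus the same cofactor mix as the iNOS assay (DTT, BSA, FMN, FAD, BH4, calmodulin, 10 μM L-Arg). Compound pre-incubated 15 min at 37 °C. NADPH-started reaction run 30 min at 37 °C, quenched with cold CH3CN. Read by OPA/NAC fluorescence HPLC. […] IC50 from seven concentrations in triplicate.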

[2] = target: T2, Nitric oxide synthase, inducible (Homo sapiens, UniProt P35228); assay: Inhibition of N-terminal his6-tagged recombinant human iNOS expressed in Escherichia coli at 1 uM preincubated for 15 mins followed by NADPH addition and measured after 30 mins by HPLC analysis relative to control; conditions: time 45.0 min
How it was run: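 Recombinant human iNOS in 100 mM HEPES pH 7.4 with 0.1 mM CaCl2, 1 mM DTT, 0.5 mg/mL BSA, 10 μM FMN, 10 μM FAD, 30 μM BH4, 10 μg/mL calmodulin and 10 μM L-Arg. Compound pre-incubated 15 min at 37 °C. NADPH added to start the reaction, run 30 min at 37 °C, stopped with cold CH3CN. Product measured by OPA/NAC derivatization and fluorescence HPLC (ex 335/em 439 nm). […] IC50 from seven concentrations in triplicate, mean ± SD.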

MDA-MB-231 [3] = assay: Antiproliferative activity against human MDA-MB-231 cells assessed as reduction in cell viability measured after 5 days by PrestoBlue reagent based assay; assay type: functional; conditions: MDA-MB-231, 120 h
How it was run: (§1)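 MDA-MB-231 cells grown in DMEM with 10% FBS and 2 mM L-glutamine. Seeded 2000 cells/well, grown 24 h, then treated 5 days over 0.001–100 μM in triplicate wells. Read with PrestoBlue (10% v/v, 120 min), fluorescence ex 540/em 590 nm. Normalized to 0.1% DMSO controls. EC50 from sigmoidal variable-slope fit, mean ± SD, n = 3 independent experiments.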

MDA-MB-231 (human) = assay: Potency index, ratio of 1400W EC50 to test compound EC50 for antiproliferative activity against human MDA-MB-231 cells assessed as reduction in cell viability measured after 5 days by PrestoBlue reagent based assay; conditions: time 5 day
Nitric oxide synthase 3 = target: T3, Nitric oxide synthase 3 (Bos taurus, UniProt P29473); assay: Inhibition of full length N-terminal his-tagged bovine eNOS (2 to 1205 residues) expressed in Escherichia coli preincubated for 15 mins followed by NADPH addition and measured after 30 mins by HPLC analysis
T3 sequence (P29473 whole entry): T1 sequence (whole entry)
How it was run: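 Recombinant bovine eNOS in HEPES buffer with 2 mM CaCl2 plus the same cofactor mix as the iNOS assay (DTT, BSA, FMN, FAD, BH4, calmodulin, 10 μM L-Arg). NADPH-started reaction run 30 min at 37 °C, quenched with cold CH3CN. Read by OPA/NAC fluorescence HPLC. IC50 from seven concentrations in triplicate.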

[4] = Metabolic stability in rat liver microsome assessed as half life pretreated for 5 mins followed by NADPH and measured after 60 mins by HPLC analysis; assay type: ADME; conditions: liver microsomes, time 65 min
How it was run: (§2)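 Compound from 2 mM DMSO stock diluted in PBS with Sprague–Dawley rat liver microsomes and warmed 5 min at 37 °C. NADPH (10 mM stock) added, incubated 60 min at 37 °C, quenched with cold CH3CN and centrifuged. At least three repeats, verapamil as positive control. CLint scaled using 45 mg microsomal protein/g liver and 40 g liver/kg body weight.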

MCF-12A [5] = assay: Antiproliferative activity against human MCF-12A cells assessed as reduction in cell viability at 50 uM measured after 5 days by PrestoBlue reagent based assay relative to control; assay type: functional; conditions: time 5 day
How it was run: (§3)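 MCF-12A cells grown in DMEM/F12 (1:1) with 5% equine serum, EGF, hydrocortisone, cholera toxin and insulin, at 37 °C and 5% CO2. Seeded 2000 cells/well in triplicate and grown 24 h, then treated 5 days. Read with PrestoBlue (10% v/v, 120 min), fluorescence ex 540/em 590 nm. Viability normalized to 0.1% DMSO-treated cells (100%).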

[6] = target: T2, Nitric oxide synthase, inducible; assay: Inhibition of N-terminal his6-tagged recombinant human iNOS expressed in Escherichia coli preincubated for 15 mins followed by NADPH addition and measured after 30 mins by HPLC analysis
How it was run: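 Recombinant human iNOS in 100 mM HEPES pH 7.4 with 0.1 mM CaCl2, 1 mM DTT, 0.5 mg/mL BSA, 10 μM FMN, 10 μM FAD, 30 μM BH4, 10 μg/mL calmodulin and 10 μM L-Arg. NADPH added to start the reaction, run 30 min at 37 °C, stopped with cold CH3CN. IC50 from seven concentrations in triplicate, mean ± SD.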

MCF-12A [7] = assay: Antiproliferative activity against human MCF-12A cells assessed as reduction in cell viability measured after 5 days by PrestoBlue reagent based assay; assay type: functional; conditions: 120 h
How it was run: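 MCF-12A cells (DMEM/F12 1:1, 5% equine serum, EGF, hydrocortisone, cholera toxin, insulin) seeded 2000 cells/well, grown 24 h, then exposed 5 days to 0.001–100 μM in triplicate. Read with PrestoBlue (10% v/v, 120 min), ex 540/em 590 nm. Normalized to 0.1% DMSO controls. EC50 from sigmoidal variable-slope fit, mean ± SD of 3 independent experiments.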

MDA-MB-231 [8] = assay: Inhibition of cell migration in human MDA-MB-231 cells assessed as reduction in cell motility incubated for 24 hrs by scratch wound healing assay; assay type: functional, cell-based
How it was run: (§4)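 MDA-MB-231 cells seeded 20×10^4 cells/well, incubated 12 h, then serum-starved (1% FBS) for 24 h. Monolayer scratched with a pipette tip, washed with PBS and treated at 25 μM in starvation medium, with 0.1% DMSO as control. Wound imaged at 0 and 24 h (4× objective). Wound area measured to give percent closure.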

MDA-MB-231 [9] = assay: Inhibition of cell migration in human MDA-MB-231 cells assessed as reduction in wound closure incubated for 24 hrs by microscopic analysis; assay type: functional; set-up: scale not given: the % may be the effect or the level left; how it was run: as §4
[10] = Metabolic stability in rat liver microsome assessed as hepatic clearance pretreated for 5 mins followed by NADPH and measured after 60 mins by HPLC analysis; assay type: ADME; conditions: liver microsomes, time 65 min; how it was run: as §2
MCF-12A [11] = assay: Antiproliferative activity against human MCF-12A cells assessed as reduction in cell viability at 25 uM measured after 5 days by PrestoBlue reagent based assay relative to control; assay type: functional; conditions: time 5.0 day; how it was run: as §3
[12] = target: T2, Nitric oxide synthase, inducible; assay: Inhibition of iNOS (unknown origin)
MDA-MB-231 [13] = assay: Antiproliferative activity against human MDA-MB-231 cells assessed as reduction in cell viability upto 100 uM measured after 5 days by PrestoBlue reagent based assay; assay type: functional; conditions: time 5.0 day; how it was run: as §1

T2 sequence (P35228 whole entry): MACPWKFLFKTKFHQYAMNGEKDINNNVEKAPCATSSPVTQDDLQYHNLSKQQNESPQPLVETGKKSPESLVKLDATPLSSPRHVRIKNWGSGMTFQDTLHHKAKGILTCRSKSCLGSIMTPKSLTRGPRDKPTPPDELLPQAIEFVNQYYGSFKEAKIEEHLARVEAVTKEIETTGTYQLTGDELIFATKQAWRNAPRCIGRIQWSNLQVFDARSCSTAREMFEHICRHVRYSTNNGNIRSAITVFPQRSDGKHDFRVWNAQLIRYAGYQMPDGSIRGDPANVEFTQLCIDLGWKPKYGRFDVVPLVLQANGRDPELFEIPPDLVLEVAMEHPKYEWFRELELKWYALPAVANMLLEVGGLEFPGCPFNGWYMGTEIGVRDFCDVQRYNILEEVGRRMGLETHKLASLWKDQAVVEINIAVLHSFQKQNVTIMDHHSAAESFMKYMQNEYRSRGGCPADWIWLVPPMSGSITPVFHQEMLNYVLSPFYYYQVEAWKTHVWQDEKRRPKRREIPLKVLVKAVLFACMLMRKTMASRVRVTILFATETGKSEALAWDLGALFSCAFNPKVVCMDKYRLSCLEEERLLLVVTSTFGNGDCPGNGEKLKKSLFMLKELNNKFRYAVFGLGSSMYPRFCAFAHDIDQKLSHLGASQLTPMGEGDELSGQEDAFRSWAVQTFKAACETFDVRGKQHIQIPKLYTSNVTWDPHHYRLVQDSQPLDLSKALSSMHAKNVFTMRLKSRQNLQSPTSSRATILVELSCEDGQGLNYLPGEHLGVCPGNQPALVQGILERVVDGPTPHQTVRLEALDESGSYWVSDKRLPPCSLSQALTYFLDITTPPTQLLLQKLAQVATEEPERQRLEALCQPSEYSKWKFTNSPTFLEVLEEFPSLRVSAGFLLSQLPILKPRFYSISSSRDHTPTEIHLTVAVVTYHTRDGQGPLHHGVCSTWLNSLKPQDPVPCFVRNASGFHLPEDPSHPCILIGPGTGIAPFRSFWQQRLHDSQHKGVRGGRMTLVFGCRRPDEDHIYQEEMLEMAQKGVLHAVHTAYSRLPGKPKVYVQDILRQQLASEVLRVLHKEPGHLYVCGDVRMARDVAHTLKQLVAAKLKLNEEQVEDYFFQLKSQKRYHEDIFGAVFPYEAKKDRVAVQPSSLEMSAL

| inhibition [1] | inhibition [2] | Structure (SMILES) | also measured |
| --- | --- | --- | --- |
| 19% | 65% | N=C(NCc1cccc(CNS(=O)(=O)c2ccc([N+](=O)[O-])cc2)c1)c1ccc(Cl)cc1 |  |
| 28% | 59% | Cc1ccc(S(=O)(=O)NCc2cccc(CNC(=N)c3ccc(C(F)(F)F)cc3)c2)cc1 |  |
| 26% | 72% | N=C(NCc1cccc(CNS(=O)(=O)c2ccc([N+](=O)[O-])cc2)c1)c1ccc(C(F)(F)F)cc1 |  |
| 35% | 71% | N=C(NCc1cccc(CNS(=O)(=O)c2ccc([N+](=O)[O-])cc2)c1)c1ccccc1 |  |
| inactive | inactive | N=C(NCc1ccc(NS(=O)(=O)c2ccc([N+](=O)[O-])cc2)cc1)c1ccc(C(F)(F)F)cc1 |  |

More lines, now with the values behind:

| Structure (SMILES) | inhibition [1] | inhibition [2] | also measured |
| --- | --- | --- | --- |
| Cc1ccc(S(=O)(=O)NCc2cccc(CNC(=N)c3ccc(Cl)cc3)c2)cc1 | 18% | 72% |  |
| N=C(NCc1ccc(NS(=O)(=O)c2ccc([N+](=O)[O-])cc2)cc1)c1ccc(Cl)cc1 | 46% | 69% |  |
| CC(=N)NCc1ccc(NS(=O)(=O)c2ccc([N+](=O)[O-])cc2)cc1 | inactive | inactive |  |
| CC(=N)NCc1cccc(CN)c1 [1400W] |  |  | EC50 (MDA-MB-231 [3]): > 100 µM |
| Br.Cc1ccc(S(=O)(=O)NCc2cccc(CNC(=N)c3ccccc3)c2)cc1 | inactive | 83% | Ratio EC50 (MDA-MB-231 (human)): 4; IC50 (Nitric oxide synthase 3): > 50 µM; half-life [4]: 38 min; EC50 (MDA-MB-231 [3]): 24.7 µM; Activity (MCF-12A [5]): 91%; IC50 [6]: 0.065 µM; EC50 (MCF-12A [7]): 79 µM; Activity (MDA-MB-231 [8]): Active; Activity (MDA-MB-231 [9]): 15%; CLint scaled [10]: 39.6 mL/min/kg; Activity (MCF-12A [11]): inactive |
| COC(=O)[C@@H](N)CCCNC(=N)N[N+](=O)[O-] [L-NAME] |  |  | IC50 [12]: 13.5 µM |
| CC(=N)NCc1cccc(CNS(=O)(=O)c2ccc(C)cc2)c1 | inactive | inactive |  |
| N=C(NCc1ccc(NS(=O)(=O)c2ccc([N+](=O)[O-])cc2)cc1)c1ccccc1 | inactive | 52% | IC50 (Nitric oxide synthase 3): > 50 µM; Activity (MDA-MB-231 [13]): inactive; EC50 (MDA-MB-231 [3]): > 100 µM; IC50 [6]: 0.832 µM |
